Laboratory results: ChEMBL document CHEMBL1155425, “Synthesis and antitumor activity of 1-mesityl-3-(2-naphthoylmethano)-1H-imidazolium bromide” (Bioorg Med Chem Lett, 2010)

Columns and labels:
[1] = system: K562; assay: Cell cycle arrest in human K562 cells assessed as accumulation at G2/M phase at 2 ug/ml after 24 hrs by flow cytometry; assay type: functional
Outline: (§1)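 K562 cells, synchronized, treated 24 h. Trypsinized, washed in PBS, fixed overnight in ice-cold 70% EtOH. Treated with RNase A 100 µg/mL at 37 °C for 30 min, then stained with propidium iodide (final 50 µg/mL). 20,000 cells analyzed by flow cytometry for DNA content; phase percentages representative of three independent experiments.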

[2] = system: HEp-2; assay: Cytotoxicity in human Hep2 cells after 48 hrs by MTT assay; assay type: functional, cell-based; conditions: HEp-2, 48 h
Outline: (§2)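 Cells grown at 37 °C, 5% CO₂, in RPMI 1640 with 10% fetal serum. Exposed 48 h to compound at 0.1–100 µg/mL. Viability by MTT, absorbance at 570 nm. IC50 is the concentration giving 50% reduction in absorbance versus untreated cells; triplicate tests.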

[3] = system: K562; assay: Cytotoxicity in human K562 cells after 48 hrs by MTT assay; assay type: functional, cell-based; conditions: K562, 48 h; outline: as §2
[4] = system: K562; assay: Induction of apoptosis in human K562 cells at 2 ug/ml after 24 hrs by Annexin-V-FITC/PI double labelled cytometry; assay type: functional
Outline: (§3)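 K562 cells (1 × 10⁶/mL) treated 24 h, then resuspended in binding buffer. Stained with Annexin V-FITC and PI for 15 min at room temperature in the dark, diluted in binding buffer, analyzed by flow cytometry. Apoptosis rate given as mean ± S.D. of at least three independent experiments.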

[5] = Selectivity ratio of IC50 for human A549 cells to IC50 for human Raji cells; assay type: functional
[6] = system: A549; assay: Antitumor activity against human A549 cells xenografted in nude mouse assessed as increase in tumor volume at 4 mg/kg, ip administered every 2 days for 19 days measured on day 19 postimplantation relative to tumor volume on day of implantation; assay type: functional; conditions: route intraperitoneal
Outline: (§4)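 Nude mice implanted s.c. in right flank with A549 cells (2 × 10⁷ cells/mL) on day 0. Treatment began at mean tumor ~100 mm³ (day 1). Compound in 0.5% CMC-Na given ip every 2 days for 19 days, 0.2 mL per 20 g body weight; cisplatin 1 mg/kg as reference. Caliper volume (W² × L)/2, expressed as RTV = TVn/TV₁.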

[7] = system: HepG2; assay: Cytotoxicity in human HepG2 cells after 48 hrs by MTT assay; assay type: functional, cell-based; conditions: HepG2, 48 h; outline: as §2
[8] = system: EJ; assay: Cytotoxicity in human EJ cells after 48 hrs by MTT assay; assay type: functional, cell-based; outline: as §2
[9] = system: Raji; assay: Cytotoxicity in human Raji cells after 48 hrs by MTT assay; assay type: functional, cell-based; outline: as §2
[10] = system: K562; assay: Cell cycle arrest in human K562 cells assessed as accumulation at G1 phase at 10 ug/ml after 24 hrs by flow cytometry; assay type: functional; outline: as §1
[11] = system: Mus musculus; assay: Acute toxicity in human A549 cells xenografted mouse at 10 to 80 mg/kg; assay type: organism-based; design: dose 10-80 mg/kg; conditions: in vivo
[12] = system: K562; assay: Cell cycle arrest in human K562 cells assessed as accumulation at G2/M phase at 10 ug/ml after 24 hrs by flow cytometry; assay type: functional; outline: as §1
[13] = system: A549; assay: Cytotoxicity in human A549 cells after 48 hrs by MTT assay; assay type: functional, cell-based; conditions: A549, 48 h; outline: as §2
[14] = system: A549; assay: Antitumor activity against human A549 cells xenografted in nude mouse assessed as increase in tumor volume at 8 mg/kg, ip administered every 2 days for 19 days measured on day 19 postimplantation relative to tumor volume on day of implantation; assay type: functional; conditions: route intraperitoneal; outline: as §4
[15] = system: K562; assay: Cell cycle arrest in human K562 cells assessed as accumulation at G1 phase at 2 ug/ml after 24 hrs by flow cytometry; assay type: functional; outline: as §1
[16] = system: K562; assay: Cell cycle arrest in human K562 cells assessed as accumulation at S phase at 10 ug/ml after 24 hrs by flow cytometry; assay type: functional; outline: as §1
[17] = system: SMMC-7721; assay: Cytotoxicity in human SMMC7721 cells after 48 hrs by MTT assay; assay type: functional, cell-based; conditions: SMMC-7721, 48 h; outline: as §2
[18] = Selectivity ratio of IC50 for human A549 cells to IC50 for human Hep2 cells; assay type: functional
[19] = system: K562; assay: Induction of apoptosis in human K562 cells at 10 ug/ml after 24 hrs by Annexin-V-FITC/PI double labelled cytometry; assay type: functional; outline: as §3
[20] = system: K562; assay: Cell cycle arrest in human K562 cells assessed as accumulation at S phase at 2 ug/ml after 24 hrs by flow cytometry; assay type: functional; outline: as §1

Cc1cc(C)c(-n2cc[n+](CC(=O)c3ccc4ccccc4c3)c2)c(C)c1.[Br-]
Activity [1]: 16% | IC50 [2]: 0.3 µg/mL | IC50 [3]: 1.7 µg/mL | Activity [4]: 8.1% | Ratio IC50 [5]: 8 | fold change (FC) [6]: 5.3 | IC50 [7]: 2.2 µg/mL | IC50 [8]: 1.2 µg/mL | IC50 [9]: 0.7 µg/mL | Activity [10]: 56% | Activity [11]: Non-toxic | Activity [12]: 19% | IC50 [13]: 5 µg/mL | fold change (FC) [14]: 3.1 | Activity [15]: 40% | Activity [16]: 26% | IC50 [17]: 1.8 µg/mL | Ratio IC50 [18]: 8 | Activity [19]: 15.5% | Activity [20]: 45%
